How the values were obtained:
[1] = Cytotoxicity against human Molt4/C8 cells; format: cell-based; conditions: MOLT-4
Summary of the method: (§1)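 Human Molt 4/C8 and CEM T-lymphocytes and murine L1210 cells were each exposed to at least three compound concentrations at 37 °C for 48 h. Growth inhibition was then measured, and IC50 values were derived from it.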

CCRF-CEM = assay: Cytotoxicity against human CEM cells; format: cell-based; summary of the method: as §1
L1210 = assay: Cytotoxicity against […] mouse L1210 cells; format: cell-based; summary of the method: as §1
HepG2 = assay: Induction of apoptosis in human HepG2 cells at 20 uM by TUNEL assay; format: functional
Summary of the method: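 HepG2 cells (ATCC) were kept in DMEM with 10% fetal calf serum and penicillin G/streptomycin/amphotericin B, at 37 °C in humidified 5% CO2. Cells on chambered slides were treated with the compound; controls had no addition or DMSO only. After 48 h, cells were fixed, permeabilized and TUNEL-stained (fluorescein). Labelled apoptotic cells were counted by fluorescence microscopy and reported as a percentage.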

[2] = Cytotoxicity against human HL60 (TB) cells; format: cell-based; conditions: HL-60
HCT-116 = assay: Cytotoxicity against human HCT116 cells; format: cell-based
HCC 2998 = assay: Cytotoxicity against human HCC2998 cells; format: cell-based
[3] = Cytotoxicity against human NCI49 cell lines; format: cell-based
KM12 = assay: Cytotoxicity against human KM12 cells; format: cell-based
HCT-15 = assay: Cytotoxicity against human HCT15 cells; format: cell-based
SW-620 = assay: Cytotoxicity against human SW620 cells; format: cell-based
K562 = assay: Cytotoxicity against human K562 cells; format: cell-based
[4] = Cytotoxicity against human RPMI8226 cells; format: cell-based; conditions: RPMI-8226
SR = assay: Cytotoxicity against human SR cells; format: cell-based
COLO 205 = assay: Cytotoxicity against human COLO205 cells; format: cell-based

| SMILES | IC50 [1] [µM] | IC50 (CCRF-CEM) [µM] | IC50 (L1210) [µM] | Activity (HepG2) [%] | IC50 [2] [µM] | IC50 (HCT-116) [µM] | IC50 (HCC 2998) [µM] | IC50 [3] [µM] | IC50 (KM12) [µM] | IC50 (HCT-15) [µM] | IC50 (SW-620) [µM] | IC50 (K562) [µM] | IC50 [4] [µM] | IC50 (SR) [µM] | IC50 (COLO 205) [µM] |
| --- | --- | --- | --- | --- | --- | --- | --- | --- | --- | --- | --- | --- | --- | --- | --- |
| O=C1/C(=C/c2ccccc2)CN(C(=O)c2ccc(OCCN3CCCCC3)cc2)C/C1=C\c1ccccc1 | 1.48 | 1.16 | 8.4 | – | – | – | – | – | – | – | – | – | – | – | – |
| Cl.O=C1/C(=C/c2ccc(Cl)cc2)CN(C(=O)c2ccc(OCCN3CCOCC3)cc2)C/C1=C\c1ccc(Cl)cc1 | 18.8 | 8.26 | 81.4 | 29.25 | 5.5 | 7.25 | < 0.005 | < 0.562 | 2.29 | 2.19 | 1.45 | 6.76 | 0.132 | – | – |
| CC[N+](C)(CC)CCOc1ccc(C(=O)N2C/C(=C\c3ccc([N+](=O)[O-])cc3)C(=O)/C(=C/c3ccc([N+](=O)[O-])cc3)C2)cc1 | 40.2 | 39.3 | 65 | – | – | – | – | – | – | – | – | – | – | – | – |
| O=C1/C(=C/c2ccccc2)CN(C(=O)c2ccccc2)C/C1=C\c1ccccc1 | 1.7 | 1.64 | 12 | – | – | – | – | – | – | – | – | – | – | – | – |
| O=C1/C(=C/c2ccc(Cl)cc2)CN(C(=O)c2ccc(OCCN3CCCCC3)cc2)C/C1=C\c1ccc(Cl)cc1 | 34 | 9.98 | 103 | – | 20.4 | 47.9 | 1.58 | > 11.5 | 19.1 | 49 | 3.55 | 4.37 | 0.759 | 2.29 | 15.8 |
| CC[N+](C)(CC)CCOc1ccc(C(=O)N2C/C(=C\c3ccccc3)C(=O)/C(=C/c3ccccc3)C2)cc1 | 124 | 110 | 160 | – | > 50.1 | > 50.1 | 28.2 | > 41.7 | 43.7 | > 50.1 | 30.2 | 43.7 | 17.4 | 38 | 20.4 |
| O=c1[nH]cc(F)c(=O)[nH]1 [FLUOROURACIL] | – | – | – | – | 85.1 | 2.04 | 5.75 | > 29.5 | 7.94 | 6.61 | 18.6 | 126 | 3.55 | 60.3 | 3.39 |
| CCN(CC)CCOc1ccc(C(=O)N2C/C(=C\c3ccc([N+](=O)[O-])cc3)C(=O)/C(=C/c3ccc([N+](=O)[O-])cc3)C2)cc1 | 0.31 | 0.34 | 3.63 | – | – | – | – | – | – | – | – | – | – | – | – |
| CCN(CC)CCOc1ccc(C(=O)N2C/C(=C\c3ccc(C)cc3)C(=O)/C(=C/c3ccc(C)cc3)C2)cc1 | 1.32 | 1.33 | 2.28 | – | – | – | – | – | – | – | – | – | – | – | – |
| O=C1/C(=C/c2ccccc2)CNC/C1=C\c1ccccc1 | – | – | – | – | 0.363 | 0.182 | 2 | 1.62 | 0.794 | 0.631 | 0.575 | 0.49 | 0.275 | 0.209 | 1.55 |
| CN(C)CCOc1ccc(C(=O)N2C/C(=C\c3ccccc3)C(=O)/C(=C/c3ccccc3)C2)cc1 | 0.58 | 1.24 | 10.2 | – | – | – | – | – | – | – | – | – | – | – | – |
| CCN(CC)CCOc1ccc(C(=O)O)cc1 | > 500 | > 500 | > 500 | – | – | – | 2 | – | – | – | – | – | – | – | – |
| Cc1ccc(/C=C2\CN(C(=O)c3ccc(OCCN4CCOCC4)cc3)C/C(=C\c3ccc(C)cc3)C2=O)cc1 | 1.72 | 1.36 | 21.8 | – | 1.1 | 2.45 | – | < 0.708 | 1.12 | 0.832 | 1.02 | 0.275 | 0.115 | 0.245 | 1.15 |
| CC[N+](C)(CC)CCOc1ccc(C(=O)N2C/C(=C\c3ccc(C)cc3)C(=O)/C(=C/c3ccc(C)cc3)C2)cc1 | 12.4 | 23.7 | 18.7 | – | 11.8 | 14.1 | 6.17 | 7.76 | 9.33 | 9.33 | 10.5 | 1.35 | 1.26 | 22.9 | 8.91 |
| CN(C)CCOc1ccc(C(=O)N2C/C(=C\c3ccc([N+](=O)[O-])cc3)C(=O)/C(=C/c3ccc([N+](=O)[O-])cc3)C2)cc1 | 0.314 | 0.319 | 5.19 | – | – | – | – | – | – | – | – | – | – | – | – |
| CC[N+](C)(CC)CCOc1ccc(C(=O)N2C/C(=C\c3ccc(Cl)cc3)C(=O)/C(=C/c3ccc(Cl)cc3)C2)cc1 | 55.8 | 71.2 | 729 | – | – | – | – | – | – | – | – | – | – | – | – |
| COc1ccc(C(=O)N2C/C(=C\c3ccccc3)C(=O)/C(=C/c3ccccc3)C2)cc1 | 2.39 | 5 | 37.8 | – | – | – | – | – | – | – | – | – | – | – | – |
| O=C1/C(=C/c2ccccc2)CN(C(=O)c2ccc(OCCN3CCOCC3)cc2)C/C1=C\c1ccccc1 | 8.42 | 6.84 | 222 | – | 0.562 | 0.339 | – | > 2.63 | 0.129 | 1.45 | 0.191 | 0.158 | 0.123 | – | 22.9 |
| Cc1ccc(/C=C2\CN(C(=O)c3ccc(OCCN4CCCCC4)cc3)C/C(=C\c3ccc(C)cc3)C2=O)cc1 | 0.91 | 1.14 | 5.14 | – | 0.933 | 1.58 | – | 1.38 | 0.148 | 1.07 | 0.339 | 0.589 | 0.123 | – | 6.92 |
| Cc1ccc(/C=C2\CN(C(=O)c3ccc(OCCN(C)C)cc3)C/C(=C\c3ccc(C)cc3)C2=O)cc1 | 1.39 | 0.884 | 7.14 | – | 1.32 | 1.38 | 0.229 | 1.15 | 0.776 | 0.912 | 0.562 | 1.82 | 0.224 | 0.479 | 1.02 |
| N[C@@H](Cc1ccc(N(CCCl)CCCl)cc1)C(=O)O [MELPHALAN] | – | – | – | – | 2.04 | 30.2 | 41.7 | 26.9 | 43.7 | – | 38.9 | 43.7 | 66.1 | 1.86 | 66.1 |
| CCN(CC)CCOc1ccc(C(=O)N2C/C(=C\c3ccccc3)C(=O)/C(=C/c3ccccc3)C2)cc1 | 1.28 | 1.65 | 8.23 | – | – | < 0.01 | – | < 1.38 | 1.74 | 1.17 | 1.35 | 0.043 | < 0.01 | – | 2.63 |
| CCN(CC)CCOc1ccc(C(=O)N2C/C(=C\c3ccc(Cl)cc3)C(=O)/C(=C/c3ccc(Cl)cc3)C2)cc1 | 18.3 | 12.3 | 47.3 | – | – | – | – | – | – | – | – | – | – | – | – |
| CN(C)CCOc1ccc(C(=O)N2C/C(=C\c3ccc(Cl)cc3)C(=O)/C(=C/c3ccc(Cl)cc3)C2)cc1 | 1.44 | 1.09 | 7.18 | – | 1.41 | 6.03 | 0.263 | 1.91 | 1.74 | 0.295 | 0.209 | 0.331 | 0.098 | 0.126 | 1.7 |
| O=C1/C(=C/c2ccc([N+](=O)[O-])cc2)CN(C(=O)c2ccc(OCCN3CCCCC3)cc2)C/C1=C\c1ccc([N+](=O)[O-])cc1 | 0.33 | 0.315 | 4.74 | – | – | – | – | – | – | – | – | – | – | – | – |
| O=C1/C(=C/c2ccc([N+](=O)[O-])cc2)CN(C(=O)c2ccc(OCCN3CCOCC3)cc2)C/C1=C\c1ccc([N+](=O)[O-])cc1 | 0.343 | 0.379 | 6.34 | – | – | – | – | – | – | – | – | – | – | – | – |

— ChEMBL document CHEMBL1144477, “Design, synthesis and cytotoxic properties of novel 1-[4-(2-alkylaminoethoxy)phenylcarbonyl]-3,5-bis(arylidene)-4-piperidones and related compounds” (Eur J Med Chem, 2007)
